From ChEMBL document CHEMBL3286344, “Bromopyrrole alkaloids isolated from the Patagonian bryozoan Aspidostoma giganteum” (J Nat Prod, 2014)

Experiment: Cytotoxicity against human 786-O cells assessed as growth inhibition by MTS assay
Assay type: functional, cell-based
Conditions: 786-0; call rule not given here
In short: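 Cells seeded at 2 × 10³/well in complete medium; after 24 h, serial doses 0.05−100 μM or DMSO vehicle in medium with 2% FBS for 3 days, medium with fresh compound replaced every 2 days. Viability by MTS reduction to formazan, read as 492/620 nm absorbance ratio; IC50 derived. Cells checked mycoplasma-free by Hoechst method.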

Row | SMILES | IC50
1 | O=C(NC[C@@H](O)c1cc(Br)c(O)c(Br)c1)c1[nH]cc(Br)c1Br | Not Active
2 | O=C(NC[C@@H](O)c1cc(Br)c(O)c(Br)c1)c1cc(Br)c(Br)[nH]1 | Not Active
3 | O=C(NC[C@@H](O)c1cc(Br)c(O)c(Br)c1)c1[nH]c(Br)c(Br)c1Br | Not Active
4 | O=C1N[C@H](O)[C@H](c2c(Br)[nH]c3ccc(Br)cc23)n2c(Br)c(Br)c(Br)c21 | Not Active
5 | O=c1c2c(Br)c(Br)cn2c(-c2cc(Br)c(O)c(Br)c2)cn1-n1cc(-c2cc(Br)c(O)c(Br)c2)n2c(Br)c(Br)cc2c1=O | Not Active
6 | CCO[C@H](CNC(=O)c1[nH]c(Br)c(Br)c1Br)c1cc(Br)c(O)c(Br)c1 | Not Active

Same assay, conditions: Homo sapiens, 786-0; read-out: IC50

Row | SMILES | IC50 [µM]
7 | COc1ccc(C(=O)C(NC(=O)c2cc(Br)c(Br)[nH]2)OC)cc1Br (stereo unspecified) | 100
8 | CO[C@H]1NC(=O)c2c(Br)c(Br)c(Br)n2[C@H]1c1c(Br)[nH]c2ccc(Br)cc12 | 7.8
9 | O=c1[nH]cc(-c2c(Br)[nH]c3ccc(Br)cc23)n2c(Br)c(Br)c(Br)c12 | 27
10 | O=C(NCCc1c(Br)[nH]c2cc(Br)cc(O)c12)c1cc(Br)c(Br)[nH]1 | 15.1
11 | COc1cccc2c1C(=O)c1c(O)c3c(c(O)c1C2=O)C[C@@](O)(C(=O)CO)C[C@@H]3O[C@H]1C[C@H](N)[C@H](O)[C@H](C)O1 [DOXORUBICIN] | 0.13
